Test results as given in ChEMBL document CHEMBL3632599, “2-((Benzimidazol-2-yl)thio)-1-arylethan-1-ones: Synthesis, crystal study and cancer stem cells CD133 targeting potential” (Eur J Med Chem, 2015).
Calls of active or inactive are those of the source. No cut-off for these calls is given here.

Assays:
HT-29 [1] = experiment: Inhibition of cell surface expression of CD133 in human HT-29 cells at 10 uM by flow cytometric analysis relative to control; format: functional
Method in brief: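 HT-29 cells exposed to compound at 10 µM, then harvested, washed and stained with APC-conjugated anti-CD133 monoclonal antibody. Analysed by flow cytometry (BD LSR II), with debris and cell clusters excluded by forward- and side-scatter gating. Reported as % inhibition of […] relative to untreated cells; mean ± SD of three separate experiments.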

HT-29 [2] = experiment: Cytotoxicity against human HT-29 cells assessed as growth inhibition after 48 hrs by WST-1 assay; format: functional, cell-based; conditions: HT-29, 48 h
Method in brief: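 HT-29 human colon cancer cells kept in RPMI 1640 with 10% FBS, penicillin, streptomycin and 2 mmol/L L-glutamine. Seeded at 0.4*10⁴/well, left overnight, then medium replaced with fresh medium holding the test concentrations for 48 h. WST-1 added, 4 h at 37 °C, formazan read at 450 nm. IC₅₀ taken relative to untreated controls; mean ± SD of three separate experiments.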

| SMILES | inhibition (HT-29 [1]) | IC50 (HT-29 [2]) [µM] | inhibition at 10 µM (HT-29 [1]) [%] |
| --- | --- | --- | --- |
| O=C(CSc1nc2ccccc2[nH]1)c1ccc(Br)cc1 | inactive | 43 | – |
| O=C(CSc1nc2ccccc2[nH]1)c1ccccc1 | inactive | 38.5 | – |
| O=C(CSc1nc2ccccc2[nH]1)c1ccc([N+](=O)[O-])cc1 | inactive | 57 | – |
| O=C(CSc1nc2ccccc2[nH]1)c1ccco1 | – | 24.6 | 56.8 |
| COc1ccc(C(=O)CSc2nc3ccccc3[nH]2)cc1 | – | 25.2 | 52.5 |
| O=c1[nH]cc(F)c(=O)[nH]1 [FLUOROURACIL] | – | 15.8 | – |
| CCOc1ccc(C(=O)CSc2nc3ccccc3[nH]2)cc1 | – | > 100 | 55.1 |
| COc1ccccc1C(=O)CSc1nc2ccccc2[nH]1 | – | 36.1 | 34.9 |
| COc1ccc(C(=O)CSc2nc3ccccc3[nH]2)c(OC)c1OC | – | 18.8 | 50.1 |
| COc1ccc(C(=O)CSc2nc3ccccc3[nH]2)cc1OC | – | 19.1 | 52.6 |
| O=C(CSc1nc2ccccc2[nH]1)c1cccs1 | – | 23.9 | 55.6 |
| O=C(CSc1nc2ccccc2[nH]1)c1ccc2c(c1)OCO2 | – | 36.8 | 51.2 |
| Cc1ccc(C(=O)CSc2nc3ccccc3[nH]2)cc1 | – | 34.5 | 40 |
| O=C(CSc1nc2ccccc2[nH]1)c1ccc(O)cc1 | inactive | 19.2 | – |
| COc1ccc(C(=O)CSc2nc3ccccc3[nH]2)cc1O | – | 33 | 49.7 |
| O=C(CSc1nc2ccccc2[nH]1)c1ccc(F)cc1 | inactive | 78.7 | – |
